Hits are enriched below; roughly 1.9% of the tested compounds scored in any of these assays.
Tb MetRS inh = T. brucei MetRS inhibitors, primary screen, biochemical, luminescence; inhibition, % at 11.9 µM; AID 624268, 2012; 360,000 tested, 0.4% active; purified T. brucei MetRS, ATP depletion, Kinase-Glo luminescence;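 active means inhibition above a per-plate cutoff of the control wells' mean inhibition plus 3 SD, cut at about 5.5% in these data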;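 further: 0% = DMSO wells median and 100% = median of wells with control inhibitor compound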
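Measured by: Kinase-Glo luciferase luminescence reporting remaining unconsumed ATP. Material: purified T. brucei MetRS enzyme. Doses: 11.9 µM compound single dose, 0.9% DMSO. Medium: HEPES buffer containing pyrophosphatase, BSA, spermine, DTT. Times: 15 min preincubation, 2 h reaction, all 25 °C. Reagent: methionine, ATP and bulk E. coli tRNA.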
PLC-gamma1 inh = PLC-gamma1 enzyme inhibitors, primary screen, biochemical, fluorescence, purified enzyme. 370,000 tested, 0.84% active. 1-phosphatidylinositol 4,5-bisphosphate phosphodiesterase gamma-1 (Homo sapiens), P19174. fluorogenic substrate. AID 720700, 2013. inhibition, % at 12.2 µM
DAGLB inhibitor = DAGLB lipase inhibitors, primary screen, biochemical, fluorescence, HTS; Diacylglycerol lipase-beta (Homo sapiens), Q8NCG7; HEK293T DAGLB membrane lysate, EnzChek fluorogenic substrate; inhibition, % at 5.17 µM; 340,000 tested, 0.059% active; in the data active means inhibition above about 34%;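 further: 0% = enzyme with vehicle and 100% = wells lacking enzyme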
PLCb3 inh = human PLC-beta3 inhibitors, primary screen, biochemical, fluorescence | 1-phosphatidylinositol 4,5-bisphosphate phosphodiesterase beta-3 (Homo sapiens), Q01970 | Purified PLC-beta3, fluorogenic substrate | inhibition, % at 12.2 µM | 370,000 tested, 0.18% active | AID 720704, 2013; in the data active means inhibition above about 11%;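 further: 0% = median of compound wells on plate and 100% = full blocker control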
HGIII-sPLA2 inh = human group III sPLA2 inhibitors, primary screen, biochemical, QFRET, BODIPY PC-A2 liposome substrate. Group 3 secretory phospholipase A2 (Homo sapiens), Q9NZ20. QFRET BODIPY PC-A2 liposome hydrolysis, fluorescence. inhibition, % at 12.2 µM. 370,000 tested, 0.56% active;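 active means inhibition above mean plus 3 SD of compounds lying within the high and low control bounds, cut at about 19% in these data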;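 further: 0% = median of test compound wells and 100% = no enzyme DMSO wells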
PLCg1 ctr = PLC-gamma1 enzyme inhibitors, counter-screen for PLC-beta3 inhibitor project, biochemical, fluorescence; shares compounds with PLC-gamma1 inh; purified PLC-gamma1, fluorogenic substrate; inhibition, % at 12.3 µM; 3,300 tested, 3.1% active
PLCbeta3 conf = PLC-beta3 inhibitor confirmation, biochemical, fluorescence, purified enzyme. 3,300 tested, 1% active. shares compounds with PLC-gamma1 inh. inhibition, % at 12.3 µM. fluorogenic substrate fluorescence; in the data active means inhibition above about 11%
The depositor's hits bear a star; x = not tested or not shown. Unless noted, no stated cut-off is given here; in the data, active means inhibition above about 9.5%; inactive means the rest.

SMILES	Tb MetRS inh	PLC-gamma1 inh	DAGLB inhibitor	PLCb3 inh	HGIII-sPLA2 inh	PLCg1 ctr	PLCbeta3 conf
O=C(NCCc1ccccc1)C1CCN(S(=O)(=O)c2cccs2)CC1	-1.2	9.8*	0.7	8.6	3.4	-6.0	-4.0
COc1cc2c(cc1NC(=O)CSc1nnc(-c3ccccc3C)n1Cc1ccco1)oc1ccccc12	x	-1.0	x	2.8	-16.9	x	x
Cc1ccc(O)c(-c2cc(C(=O)Nc3cccnc3)[nH]n2)c1	0.5	10.8*	1.7	-30.3	-23.6	1.1	2.8
CCN1CCN(CCC(=O)Nc2ccc3c(c2)OCO3)CC1	-2.5	12.8*	-0.5	8.9	15.7	3.3	-6.4
CSCCC(NS(=O)(=O)c1ccc(Cl)cc1)C(=O)OCC(=O)c1ccc(F)cc1 (stereo not given)	-0.1	4.9	-10.0	11.6*	-51.3	-2.0	-1.5
Cc1[nH]c2ccccc2c1CC(=O)Nc1ccc(Nc2cccnc2)c(-c2ccc(Cl)c(Cl)c2)c1	x	-15.8	x	-17.6	-9.3	x	x
C[C@@H]1CCC[C@@]2(O[C@@H](CCO)C[C@H](O)[C@H]2O)O1	-0.2	11.9*	2.7	8.8	10.8	-6.3	-1.8
COc1cccc(CNc2nc(NCC3CC3)nc3ccsc23)c1OC	0.4	10.0*	x	5.8	-23.3	-5.5	-1.8
Cc1csc2c(NCCCN3CCOCC3)ncnc12	-0.9	12.9*	1.1	-1.9	0.5	-5.0	1.3
CN(CC(=O)N1CCN(Cc2ccccc2)CC1)S(=O)(=O)c1cccc2nsnc12	-0.4	11.5*	-1.8	9.6	6.8	-5.7	-2.7
CC1(C)N([O-])C(c2ccccc2)=C[N+](=O)C1(C)C	-1.9	10.5*	-0.3	8.8	11.9	-5.5	0.4
CC1(C)CC1C(=O)Nc1ccc([N+](=O)[O-])cc1Br (stereo not given)	-0.2	3.6	-2.8	4.3	-4.9	x	x
O=C(NCCc1ccccc1)C1CCN(S(=O)(=O)c2cccc3nonc23)CC1	-0.7	10.8*	-2.5	-39.2	5.4	-6.4	-3.1
CCN(CC)CC(=O)Nc1cccc2c1C(=O)c1ccccc1C2=O	0.8	-4.2	1.3	-3.8	1.2	x	x
COCc1cc(N2CCN(C(=O)OC(C)(C)C)C[C@H]2C)ccc1N1CCN(Cc2ccccc2)[C@@H](C)C1	x	-5.0	x	-4.7	5.8	x	x
Cc1ccc(CS(=O)Cc2ccc(C(=O)N3CCN(c4ccc(F)cc4)CC3)o2)cc1 (stereo not given)	0.1	11.7*	0.3	-8.9	8.6	-8.7	-8.7
C[C@@H]1CN([C@H](C)CO)C(=O)c2cc(NS(=O)(=O)c3ccccc3)ccc2O[C@@H](C)CCCCO[C@@H]1CN(C)Cc1ccc(Cl)c(Cl)c1	x	0.3	x	3.1	-20.5	x	x
COc1ccc(OCCCC(=O)NCc2ccco2)cc1	-0.7	15.2*	-3.2	8.3	0.9	-0.8	3.6
COc1ccc(CC(=O)N(Cc2ccccc2)c2ccccc2C(=O)Nc2cc(OC)ccc2OC)cc1	x	-13.9	x	-20.3	-2.1	x	x
Cc1cc(C)c(CSc2nnnn2-c2ccc(C(=O)O)cc2)c(C)c1	0.2	12.4*	4.2	-1.5	-17.8	-3.9	-5.4
CC(C)CCNC(=O)C(c1ccc(O)cc1)N(C(=O)C1COc2ccccc2O1)c1cccc(O)c1 (stereo not given)	0.0	-2.3	0.4	-4.9	-64.6	x	x
CCn1c(SCC(=O)Nc2ccc(OC)c(OC)c2)nnc1-c1cccs1	0.0	12.4*	-4.1	9.7	4.4	-3.0	-3.6
Cc1cccc2nc(-c3ccccc3)c(-c3ccc(CN4CCC5(CC4)CNc4ccccc45)cc3)nc12	x	-9.3	x	-5.3	12.1	x	x
